Assay results as given in ChEMBL document CHEMBL4014338, “Discovery of Small Molecules as Multi-Toll-like Receptor Agonists with Proinflammatory and Anticancer Activities” (J Med Chem, 2017).

What was measured:
Toll-like receptor 8 = biological target: T1, Toll-like receptor 8 (Homo sapiens, UniProt Q9NR97); assay: Agonist activity at human TLR8 expressed in HEK293 cells assessed as induction of NF-kB activation-mediated SEAP production after 24 hrs by HTS assay; type: cell-based
T1 sequence (Q9NR97 whole entry): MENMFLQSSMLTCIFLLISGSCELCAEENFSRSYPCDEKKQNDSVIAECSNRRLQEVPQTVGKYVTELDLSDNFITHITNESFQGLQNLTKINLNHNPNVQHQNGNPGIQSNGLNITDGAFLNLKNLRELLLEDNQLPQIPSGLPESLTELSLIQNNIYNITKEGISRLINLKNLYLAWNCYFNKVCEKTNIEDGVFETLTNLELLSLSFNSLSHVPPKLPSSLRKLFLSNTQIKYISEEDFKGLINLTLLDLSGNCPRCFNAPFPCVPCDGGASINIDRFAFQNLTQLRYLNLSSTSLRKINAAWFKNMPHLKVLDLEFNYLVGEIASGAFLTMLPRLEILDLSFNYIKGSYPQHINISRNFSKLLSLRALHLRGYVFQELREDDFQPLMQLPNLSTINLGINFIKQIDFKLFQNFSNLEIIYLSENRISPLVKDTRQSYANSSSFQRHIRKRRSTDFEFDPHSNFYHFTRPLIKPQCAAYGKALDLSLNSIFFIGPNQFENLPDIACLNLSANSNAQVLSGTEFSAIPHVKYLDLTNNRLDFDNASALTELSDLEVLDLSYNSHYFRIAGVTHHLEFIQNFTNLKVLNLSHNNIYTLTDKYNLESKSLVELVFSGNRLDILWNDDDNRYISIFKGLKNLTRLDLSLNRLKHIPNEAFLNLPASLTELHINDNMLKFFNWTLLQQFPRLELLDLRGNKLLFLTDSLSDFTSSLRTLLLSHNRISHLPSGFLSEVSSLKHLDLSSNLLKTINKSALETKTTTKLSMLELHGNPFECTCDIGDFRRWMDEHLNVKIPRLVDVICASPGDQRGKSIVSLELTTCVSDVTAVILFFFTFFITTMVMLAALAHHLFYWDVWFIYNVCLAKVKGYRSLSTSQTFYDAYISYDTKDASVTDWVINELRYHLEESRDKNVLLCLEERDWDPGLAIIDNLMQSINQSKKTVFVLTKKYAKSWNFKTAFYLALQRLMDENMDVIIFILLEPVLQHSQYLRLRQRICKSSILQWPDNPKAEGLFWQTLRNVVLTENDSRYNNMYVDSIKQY
How it was run: (§1)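 HEK293 cells stably expressing human TLR8 or TLR9 plus an NF-κB-inducible SEAP reporter, seeded at 5 × 10^4 cells/well for 24 h, then treated for 24 h. Supernatant incubated with QUANTI-Blue at 37 °C for 1 h and OD read at 620 nm. Positive controls were R848 (TLR8) and ODN2006 (TLR9). EC50 reported as mean ± SD.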

Toll-like receptor 9 = biological target: T2, Toll-like receptor 9 (Homo sapiens, UniProt Q9NR96); assay: Agonist activity at human TLR9 expressed in HEK293 cells assessed as induction of NF-kB activation-mediated SEAP production after 24 hrs by HTS assay; type: cell-based; how it was run: as §1
T2 sequence (Q9NR96 whole entry): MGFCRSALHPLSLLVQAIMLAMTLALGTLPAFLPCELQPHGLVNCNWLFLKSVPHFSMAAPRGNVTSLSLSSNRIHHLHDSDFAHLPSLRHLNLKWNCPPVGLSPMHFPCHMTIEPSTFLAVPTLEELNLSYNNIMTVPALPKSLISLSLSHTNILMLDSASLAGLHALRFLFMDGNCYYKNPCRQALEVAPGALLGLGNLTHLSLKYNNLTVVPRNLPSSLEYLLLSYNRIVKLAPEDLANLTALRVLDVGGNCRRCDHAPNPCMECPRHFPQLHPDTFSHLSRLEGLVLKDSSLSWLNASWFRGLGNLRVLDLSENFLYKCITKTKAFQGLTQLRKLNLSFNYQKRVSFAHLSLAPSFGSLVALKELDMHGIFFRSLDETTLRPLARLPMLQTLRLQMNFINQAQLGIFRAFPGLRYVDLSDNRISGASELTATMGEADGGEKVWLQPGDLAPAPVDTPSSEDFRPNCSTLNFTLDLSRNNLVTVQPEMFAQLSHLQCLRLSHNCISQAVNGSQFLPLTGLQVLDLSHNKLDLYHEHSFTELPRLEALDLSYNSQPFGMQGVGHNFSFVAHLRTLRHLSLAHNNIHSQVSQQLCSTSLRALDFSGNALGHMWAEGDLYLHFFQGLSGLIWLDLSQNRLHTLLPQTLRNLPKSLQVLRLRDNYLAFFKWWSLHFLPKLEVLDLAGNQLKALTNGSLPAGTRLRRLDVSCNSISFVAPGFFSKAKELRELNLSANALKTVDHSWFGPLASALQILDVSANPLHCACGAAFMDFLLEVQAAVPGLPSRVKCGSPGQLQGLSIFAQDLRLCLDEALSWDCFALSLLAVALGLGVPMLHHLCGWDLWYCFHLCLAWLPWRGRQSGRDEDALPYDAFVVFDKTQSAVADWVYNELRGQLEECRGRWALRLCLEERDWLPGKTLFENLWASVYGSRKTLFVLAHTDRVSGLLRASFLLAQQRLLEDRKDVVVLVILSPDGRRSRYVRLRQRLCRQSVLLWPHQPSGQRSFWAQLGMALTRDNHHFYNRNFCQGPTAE

HeLa [1] = assay: Antiproliferative activity against human HeLa cells after 72 hrs by WST1 assay; type: functional, cell-based
How it was run: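 Cells seeded at 5 × 10^3/well and left 24 h, then given a concentration series for 24, 48 or 72 h. WST-1 reagent added and incubated at 37 °C for 30 min–2 h until color change; absorbance 450 nm. Growth inhibition = (1 − [sample − background]/[control − background]) × 100. IC50 mean ± SD, three cell preparations.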

HeLa [2] = assay: Cell cycle arrest in human HeLa cells assessed as accumulation at G2/M phase at 10 uM after 24 hrs by propidium iodide staining based flow cytometry (reference value: 17%); type: functional
HeLa [3] = assay: Cell cycle arrest in human HeLa cells assessed as accumulation at G2/M phase at 30 uM after 24 hrs by propidium iodide staining based flow cytometry (reference value: 17%); type: functional
HeLa [4] = assay: Cell cycle arrest in human HeLa cells assessed as accumulation at S phase after 24 hrs by propidium iodide staining based flow cytometry; type: functional

With `O=[N+]([O-])c1ccc(COc2cc3c(cc2OCc2ccc([N+](=O)[O-])cc2)OC2(C=C3)CCOCC2)cc1` as the molecule, how does the EC50 (Toll-like receptor 8) read?
The EC50 was 13.4 µM.

And the EC50 (Toll-like receptor 9)?
The EC50 was 5.66 µM.

What about the Activity (HeLa [1]) of the same molecule?
The Activity was “Dose-dependent effect”.

What about the IC50 (HeLa [1]) of the same molecule?
Its IC50 is 2.71 µM.

What about the Activity (HeLa [2]) of the same molecule?
Its Activity is 19%.

And the Activity (HeLa [3])?
The Activity was 20%.

And the Activity (HeLa [4])?
The Activity was “Dose-dependent effect”.
